The record followed here is ChEMBL document CHEMBL1135816, “6-Aryl-1,4-dihydro-benzo[d][1,3]oxazin- 2-ones: a novel class of potent, selective, and orally active nonsteroidal progesterone receptor antagonists” (J Med Chem, 2002).

pEC50, pIC50: −log10 of the molar value.

In data set [1] the target is T1, Progesterone receptor (Homo sapiens, UniProt P06401).
T1 sequence (P06401 whole entry): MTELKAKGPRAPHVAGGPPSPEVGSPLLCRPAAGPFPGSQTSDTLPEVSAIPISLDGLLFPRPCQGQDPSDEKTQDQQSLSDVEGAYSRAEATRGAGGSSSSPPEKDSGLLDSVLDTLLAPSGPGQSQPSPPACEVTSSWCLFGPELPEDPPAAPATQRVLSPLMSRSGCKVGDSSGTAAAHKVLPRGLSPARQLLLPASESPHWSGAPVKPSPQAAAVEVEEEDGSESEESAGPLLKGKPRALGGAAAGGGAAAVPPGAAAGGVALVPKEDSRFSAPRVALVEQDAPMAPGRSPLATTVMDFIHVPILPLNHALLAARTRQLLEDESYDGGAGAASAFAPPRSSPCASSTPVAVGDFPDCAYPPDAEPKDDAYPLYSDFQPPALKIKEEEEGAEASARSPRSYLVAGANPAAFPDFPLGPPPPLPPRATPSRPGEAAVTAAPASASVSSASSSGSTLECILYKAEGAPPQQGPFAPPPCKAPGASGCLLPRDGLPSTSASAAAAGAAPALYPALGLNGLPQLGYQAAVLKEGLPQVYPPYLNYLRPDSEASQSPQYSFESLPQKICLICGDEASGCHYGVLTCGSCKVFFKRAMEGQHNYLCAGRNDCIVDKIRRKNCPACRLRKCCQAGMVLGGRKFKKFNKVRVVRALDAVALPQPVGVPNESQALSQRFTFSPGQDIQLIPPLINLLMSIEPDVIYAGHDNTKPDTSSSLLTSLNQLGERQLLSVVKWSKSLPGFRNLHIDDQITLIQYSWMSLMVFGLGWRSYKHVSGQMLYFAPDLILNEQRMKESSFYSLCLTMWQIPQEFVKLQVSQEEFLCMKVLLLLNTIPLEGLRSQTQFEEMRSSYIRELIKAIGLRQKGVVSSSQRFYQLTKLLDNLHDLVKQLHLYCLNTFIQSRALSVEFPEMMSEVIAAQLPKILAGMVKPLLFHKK
The data set is described as follows: Antagonist activity against progesterone receptor (PR) in an alkaline phosphatase assay in the T47D human breast carcinoma cell line. The format is functional, cell-based.

Data set [2] has as its target T1, Progesterone receptor. The data set is described as follows: Antagonist activity against progesterone receptor (PR) in an assay using PRE-luciferase plasmid co-transfected CV-1 cells. The data set is classed as functional, cell-based. The gist of the method: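 CV-1 cells cotransfected with hPR and PRE-luciferase plasmids, luciferase read-out; IC50 averaged from at least duplicate determinations.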

Data set [3] addresses T1, Progesterone receptor. The data set can be described thus: Agonist activity against progesterone receptor (PR) in an alkaline phosphatase assay in the T47D human breast carcinoma cell line. The data set is classed as functional, cell-based. The essentials: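 T47D human breast carcinoma cells scored for PR agonism via alkaline phosphatase read-out; EC50 taken as the mean of at least duplicate determinations.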

Data set [4] addresses T2, Progesterone receptor (Rattus norvegicus) (UniProt Q63449).
T2 sequence (whole entry): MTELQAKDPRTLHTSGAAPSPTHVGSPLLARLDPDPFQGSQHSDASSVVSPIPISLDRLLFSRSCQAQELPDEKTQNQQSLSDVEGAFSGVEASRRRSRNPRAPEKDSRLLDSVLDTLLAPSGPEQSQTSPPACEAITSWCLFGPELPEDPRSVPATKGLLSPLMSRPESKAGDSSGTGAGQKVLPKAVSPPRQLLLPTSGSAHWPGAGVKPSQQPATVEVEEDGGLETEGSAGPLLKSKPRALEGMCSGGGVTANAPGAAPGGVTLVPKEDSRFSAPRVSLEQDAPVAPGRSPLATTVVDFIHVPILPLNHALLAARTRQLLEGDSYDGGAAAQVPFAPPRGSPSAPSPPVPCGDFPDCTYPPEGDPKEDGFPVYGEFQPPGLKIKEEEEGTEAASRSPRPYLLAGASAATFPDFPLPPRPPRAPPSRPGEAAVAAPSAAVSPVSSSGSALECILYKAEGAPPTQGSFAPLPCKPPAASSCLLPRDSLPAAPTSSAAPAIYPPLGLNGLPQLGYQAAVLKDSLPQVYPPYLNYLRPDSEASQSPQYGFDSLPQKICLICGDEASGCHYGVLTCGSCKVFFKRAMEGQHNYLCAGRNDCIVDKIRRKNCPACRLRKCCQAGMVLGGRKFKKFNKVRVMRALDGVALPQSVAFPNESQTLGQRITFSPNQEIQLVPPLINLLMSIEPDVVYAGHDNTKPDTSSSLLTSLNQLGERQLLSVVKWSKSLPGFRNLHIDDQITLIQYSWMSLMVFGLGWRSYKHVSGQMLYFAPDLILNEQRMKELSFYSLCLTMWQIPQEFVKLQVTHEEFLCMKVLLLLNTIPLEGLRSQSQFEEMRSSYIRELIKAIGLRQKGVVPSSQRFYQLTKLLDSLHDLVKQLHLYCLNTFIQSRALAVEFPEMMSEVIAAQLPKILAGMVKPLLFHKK
The data set is described as follows: Inhibitory activity against progesterone receptor (PR) in ovariectomized mature female rat decidualization model. The format is functional. The gist of the method: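 Ovariectomized mature rats dosed orally for 7 days, with progesterone 5.6 mg/kg SC given alongside; vehicle-only controls. Decidual response (D/C) measured 24 h after the final treatment, seven animals per point. ED50 averaged from at least duplicate determinations.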

Data set [5] in a line: Half life in female rats for a dose of 1 mg/kg administered intravenously. The format is ADME, organism-based. On the set-up: dose 1 mg/kg, route intravenous. The conditions noted are these: rat, in vivo, iv.
Data set [6] is described as follows: Area under the curve (AUC) for the compound in female rats for a dose of 1 mg/kg administered intravenously. The format is ADME, organism-based. On the set-up: dose 1 mg/kg, route intravenous. To be noted: rat, in vivo, iv.
A short description of data set [7]: Plasma clearance (Cl) for the compound in female rats for a dose of 1 mg/kg administered intravenously. The format is ADME, organism-based. On the set-up: dose 1 mg/kg, route intravenous. To be noted: rat, iv, read-out: Clp (converted).
In data set [8] the target is T2, Progesterone receptor (Rattus norvegicus). The data set is described as follows: inhibitory activity against progesterone receptor (PR) in ovariectomized mature female rat complement C3 model. The data set is classed as functional. The gist of the method:
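Adult ovariectomized rats given oral doses; read-out is reversal of progestin down-regulation of estrogen-induced complement C3 synthesis in uterine epithelium. ED50 averaged from at least duplicate determinations.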

Broadly, the pIC50 is −log10 of the IC50, conventionally taken in molar units. The low end stands for a large IC50, the high end for a small IC50. As to `COc1cccc(-c2ccc3c(c2)C(C)(C)OC(=O)N3)c1`, the pIC50 is 7.71 against Progesterone receptor [1] and 7.42 at Progesterone receptor [2].

Usually pEC50 stands for −log10 of the EC50, conventionally taken in molar units. A high value points to a small EC50. As a reminder, the ED50 is the midpoint of the dose-response relation. On Progesterone receptor [3], `CC1(C)OC(=O)Nc2ccc(-c3cc(F)cc(Cl)c3)cc21` gave a pEC50 of 6.30. In data set [4], this compound returned an ED50 of 2 mg/kg. Further, the pIC50 on Progesterone receptor [2] is 8.59.

Consider `CC1(C)OC(=O)Nc2c(F)cc(-c3cc(F)cc(C#N)c3)cc21`, for which it took a dose of 0.6 mg/kg to reach the 50% effect level in data set [4] (ED50). Further, the pIC50 against Progesterone receptor [1] is 7.58; on Progesterone receptor [2] it was 7.01.

With `CC1(C)OC(=O)Nc2ccc(-c3ccccc3Cl)cc21`, the pIC50 against Progesterone receptor [1] was 6.52; on Progesterone receptor [2], 6.30.

`CC1(C)OC(=O)Nc2ccc(-c3cccc(Cl)c3)cc21` showed an ED50 in data set [4] of over 30 mg/kg. Also, the pIC50 against Progesterone receptor [1] is 7.52; on Progesterone receptor [2], 8.03.

In the case of `CC1(C)OC(=O)Nc2ccc(-c3ccc(Cl)cc3)cc21`, the results for the pIC50 on Progesterone receptor [1] and against Progesterone receptor [2] were 7.52 and 6.19, respectively.

In general, half-life refers to the time needed for the level to fall by half in the phase considered. The AUC is concentration integrated over time. Compound `CC1(C)OC(=O)Nc2ccc(-c3cccc(C#N)c3)cc21` showed a half-life in data set [5] of 36 min. For the same compound, in data set [6], the AUC came to 460 ng·h/mL. This compound yielded an ED50 in data set [4] of 7 mg/kg. The clearance in data set [7] is 36.3 mL/min/kg. In addition, the pIC50 was 7.77 on Progesterone receptor [1] and 8.00 against Progesterone receptor [2].

For `CC1(C)OC(=O)Nc2ccc(-c3cccc(F)c3)cc21`, it took a dose of 1.5 mg/kg to reach the 50% effect level in data set [4] (ED50). Also, the negative-log IC50 (pIC50) against Progesterone receptor [1] was 8.09; against Progesterone receptor [2], 8.42.

On to `CC1(C)OC(=O)Nc2ccc(-c3ccc(F)c(C#N)c3)cc21`, for which the pIC50 against Progesterone receptor [1] is 7.82.

In the case of `CC#C[C@]1(O)CC[C@H]2[C@@H]3CCC4=CC(=O)CCC4=C3[C@@H](c3ccc(N(C)C)cc3)C[C@@]21C`, the figures for the ED50 in data set [4] and in data set [8] were 0.3 mg/kg and 1.7 mg/kg, respectively.
